Screens from PubChem BioAssay.
Rows were chosen to be rich in hits. Some 3.5% of all compounds tested hit in one or more screens of this group.
MrgX1 antag – blocks BAM8-22 activation of human MrgX1 receptor; Q96LB2; MRGX1-HEK293 calcium flux, Fluo-4, BAM8-22 antagonism; active compounds read low; B-score at 10 µM; 310,000 tested, 1.3% active; AID 588676;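 active means calcium-response B-score plate-corrected more than 3 library SD below zero, starting fluorescence within 5 deviations, no agonist response on first addition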;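 further: peak minus trough fluorescence over baseline after final BAM8-22 challenge near maximal dose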
Target sequence (Q96LB2 whole entry, looked up): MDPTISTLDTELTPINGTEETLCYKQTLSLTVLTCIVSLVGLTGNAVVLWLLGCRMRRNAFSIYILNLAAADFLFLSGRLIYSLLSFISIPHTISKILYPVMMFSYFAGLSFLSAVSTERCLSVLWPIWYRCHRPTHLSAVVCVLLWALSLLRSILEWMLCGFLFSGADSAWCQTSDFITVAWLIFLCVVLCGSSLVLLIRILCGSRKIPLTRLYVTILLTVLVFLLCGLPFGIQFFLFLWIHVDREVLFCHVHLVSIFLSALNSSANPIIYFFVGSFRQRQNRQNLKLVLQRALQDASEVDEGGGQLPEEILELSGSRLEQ
RGS4 pot – RGS4 potentiation or activation. HEK293 M3R/inducible RGS4, carbachol calcium flux Fluo4; active compounds read low. B-score at 10 µM. 310,000 tested, 0.92% active;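 active means B-score of the integrated calcium signal more than 4 SD below the library mean, with starting fluorescence not abnormally high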;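 further: negative B-score means reduced calcium response which marks RGS4 activation or potentiation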
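System – HEK293 FlpIn-TREx cells, stable M3R, doxycycline-inducible RGS4 · Reagent – ECmax carbachol challenge · Times – compound preincubation 20 min at room temperature before agonist · Technique – Fluo4 fluorescence kinetic imaging of calcium · Measure – B score of integrated Fluo4 ratio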
MrgX1 agonist – agonists of human MrgX1 receptor; 310,000 tested, 0.44% active; Q96LB2; B-score at 10 µM; MrgX1-HEK293 cells, Fluo-4 calcium fluorescence, agonist mode; active compounds read high;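 active means calcium response B-score plate-corrected fluorescence ratio at least 3 library SD, with starting fluorescence B-score inside 5 SD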
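Test system: HEK293 cells stably expressing human MrgX1 receptor; amount: 15,000 cells per well; doses: compound delivered in addition one of three; times: overnight plating before 1 h dye loading; detection: Fluo-4 NW calcium-flux fluorescence, kinetic read; read-out basis: B-scored fluorescence response ratio; controls: positive and negative controls per plate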
MrgX1 PAM – human MrgX1 positive allosteric modulation, primary screen | B-score at 10 µM | MrgX1-HEK293, Fluo-4 calcium flux, FDSS; active compounds read high | 310,000 tested, 0.63% active;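 active means plate-corrected calcium response at least 3 library SD above typical, normal starting fluorescence, not activating the receptor alone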;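 further: compound read alongside a low EC10 to EC30 dose of BAM8-22 agonist; peak minus trough fluorescence over baseline measured at the second addition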
RGS4 block – inhibitors of human RGS4; 310,000 tested, 0.45% active; AID 463165; HEK293 M3R/RGS4 inducible, Fluo-4 calcium flux; active compounds read high; triggered by carbachol at its EC20; P49798; B-score at 10 µM;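 active means B-score, a plate-corrected calcium signal, over three deviations above library mean, with baseline fluorescence within five deviations of library mean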;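 further: RGS4 expression induced by doxycycline in cells with stable M3 receptor; B-score is computed from the integrated fluorescence ratio over baseline after carbachol; higher B-score means a larger calcium signal and so more RGS4 inhibition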
Target sequence (P49798 whole entry, looked up): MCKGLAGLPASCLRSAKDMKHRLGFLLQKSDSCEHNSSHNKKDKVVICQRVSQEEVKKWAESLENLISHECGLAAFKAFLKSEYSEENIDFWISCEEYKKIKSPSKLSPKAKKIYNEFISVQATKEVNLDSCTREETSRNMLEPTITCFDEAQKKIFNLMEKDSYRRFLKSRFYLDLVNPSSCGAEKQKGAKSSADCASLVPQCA
RGS4 act valid – confirmation of RGS4 activators | HEK293 M3R/RGS4 inducible, carbachol calcium flux Fluo4 | 1,100 tested, 89% active | inhibition, % at 10 µM | AID 602282 | shares compounds with RGS4 pot;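 active means inhibition above 3 SD of the buffer control wells, cut at about 41% in these data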;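 further: signal is the integrated peak-minus-minimum Fluo4 fluorescence over baseline ratio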
M3R Ca counter – counter-screen for RGS4 activators: effect in non-induced cells. HEK293 M3R non-induced RGS4, Fluo4 calcium flux; after carbachol challenge at its EC90. shares compounds with RGS4 pot. 1,100 tested, 82% active. AID 602283. inhibition, % at 10 µM;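 active means inhibition exceeding 3 SD of buffer-only control wells, cut at about 26% in these data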;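 further: percent drop in integrated peak-minus-baseline over baseline Fluo4 ratio after carbachol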
* = called active by the depositor; i = inactive; x = not tested or not shown.

SMILES	MrgX1 antag	RGS4 pot	MrgX1 agonist	MrgX1 PAM	RGS4 block	others
CCOc1cccc(OCCCCN2CCCCC2)c1	i	-7.9*	i	i	i	RGS4 act valid=80*;M3R Ca counter=37*
CCN1CCN(CCn2c(=S)[nH]c3ccccc3c2=O)CC1	i	-7.8*	i	i	i	RGS4 act valid=85*;M3R Ca counter=59*
Cn1c(=O)[nH]c2nnc(-c3ccc(Cl)c(Cl)c3)nc2c1=O	i	-8.9*	i	i	i	RGS4 act valid=0;M3R Ca counter=0
Cc1cc(C)n(S(=O)(=O)c2ccc3ccccc3c2)n1	i	-7.9*	i	i	i	RGS4 act valid=76*;M3R Ca counter=84*
COc1ccc(C)cc1NC(=O)C(=O)NNC(=O)c1ccco1	i	i	i	i	i
COc1cccc(CN2C(=O)C3CCCN3c3ccc(S(=O)(=O)N4CCOCC4)cc32)c1 (centres undefined)	i	i	i	i	i
CN(C)C(C)(C)C#CCC(c1ccccc1)c1ccccc1	i	-8.2*	i	i	i	RGS4 act valid=90*;M3R Ca counter=59*
Cc1ccc(S(=O)(=O)c2ccc(Oc3cccc(C)c3)cc2)cc1	i	-8.1*	i	i	i	RGS4 act valid=68*;M3R Ca counter=30*
CCOC(=O)c1cc(-c2ccccc2)nc2nc(N(CC)CC)sc12	i	-9*	i	i	i	RGS4 act valid=88*;M3R Ca counter=76*
O=c1oc2cc(OCc3ccc(F)cc3F)ccc2cc1-c1ccc2ccccc2n1	i	i	i	i	i
Cc1nccn1CC(O)Cn1c2ccccc2c2ccccc21 (centres undefined)	i	-7.7*	i	i	i	RGS4 act valid=86*;M3R Ca counter=29*
CCN1CCN(Cc2cccc(Oc3ccc(Cl)cc3)c2)CC1	i	-9.4*	i	i	i	RGS4 act valid=92*;M3R Ca counter=61*
Cc1cc(=O)n2c3ccccc3n(CC(O)CN3CCN(Cc4ccccc4)CC3)c2c1C#N (centres undefined)	i	-10*	i	i	i	RGS4 act valid=74*;M3R Ca counter=43*
CN(C)CC/C=C1\c2ccccc2COc2ccccc21	i	-8*	i	i	i	RGS4 act valid=94*;M3R Ca counter=93*
O=C(Nc1ccc2c(c1)OCCO2)c1cc(-c2ccccn2)nc2ccc(Br)cc12	i	i	i	i	i
COc1ccccc1C(=O)N/C(=C/c1ccco1)C(=O)Nc1cccc(C(=O)O)c1	i	i	i	i	i
CC(C)Oc1cccc(C(=O)NC(=S)Nc2ccc(N3CCN(C)CC3)cc2)c1	i	-11*	i	i	i	RGS4 act valid=92*;M3R Ca counter=93*
CC1CCCN(CCCCOc2cccc(Br)c2)C1 (centres undefined)	i	-7.5*	i	i	i	RGS4 act valid=92*;M3R Ca counter=64*
OCCC1CN(C/C(Cl)=C/c2ccccc2)CCN1C1CCCC1 (centres undefined)	i	-10*	i	i	i	RGS4 act valid=70*;M3R Ca counter=84*
Cc1ccc(N2CCN(S(=O)(=O)c3ccc4c(c3)n(C)c(=O)c(=O)n4C)CC2C)cc1 (centres undefined)	i	i	i	i	i
CCN(CC)CC(=O)N1c2ccccc2Sc2ccccc21	i	-8.5*	i	i	i	RGS4 act valid=93*;M3R Ca counter=81*
O=C(/C(C=Nc1ccc(Br)cc1)=C(/O)c1ccco1)C(F)(F)F	i	i	i	i	i
CCCCCCCn1ccc(=N)cc1	i	-9.2*	i	i	i	RGS4 act valid=69*;M3R Ca counter=30*
O=C(CO/N=C/c1ccc2c(c1)OCO2)Nc1cccc(Br)c1	i	i	i	i	i
Cc1ccc(C(=O)N2CCC(N3CCC(C(=O)N4CCOCC4)CC3)CC2)cc1C	i	i	i	i	i
SMILES	MrgX1 antag	RGS4 pot	MrgX1 agonist	MrgX1 PAM	RGS4 block	others
Brc1cccc(OCCCCN2CCCCC2)c1	i	-8.6*	i	i	i	RGS4 act valid=92*;M3R Ca counter=66*
C=C(C)COc1ccc(-c2[nH]ncc2Oc2ccccc2OCC)c(O)c1	i	-7.7*	i	i	i	RGS4 act valid=91*;M3R Ca counter=92*
COc1cc(C(=O)N/C(=C\c2cn(C)c3ccccc23)C(=O)NCCN2CCOCC2)cc(OC)c1OC	i	i	i	i	i
Cc1cc(C)cc(NC(=O)C2CCN(S(=O)(=O)c3ccc4c(c3)NC(=O)C(C)S4)CC2)c1 (centres undefined)	i	i	i	i	i
CCC(C)NC(=O)c1ccccc1-c1nc2ccccc2[nH]1 (centres undefined)	i	i	i	i	i
COc1ccccc1N=Nc1c(C)n[nH]c1C	i	i	i	i	i
COc1cc([N+](=O)[O-])cc(/C=N/NC(=O)C(O)(c2ccccc2)c2ccccc2)c1O	i	i	i	i	i
Cc1ccc(-c2nnc(N3CCN(c4ccccn4)CC3)c3ccccc23)cc1	i	-7.7*	i	i	i	RGS4 act valid=94*;M3R Ca counter=91*
O=C(CSc1nnc(COc2ccc(Cl)cc2)o1)NC1CCCCC1	i	i	i	i	i
CCOc1cc2sc(N3CCC(C(=O)NCCCN4CCCC4=O)CC3)nc2cc1Br	i	-9.4*	i	i	i	RGS4 act valid=48*;M3R Ca counter=84*
COc1ccc(-c2cc(C(=O)N(C)CC(=O)Nc3cccc(F)c3)c3ccccc3n2)cc1	i	-8.2*	i	i	i	RGS4 act valid=70*;M3R Ca counter=28*
NC(=O)c1ccc(NC(=O)CCc2nc3sc4c(c3c(=O)[nH]2)CCCC4)cc1	i	i	i	i	i
Cc1ccc(CNS(=O)(=O)c2cc3c4c(c2)CCN4C(=O)CC3)cc1	i	i	i	i	i
COc1cccc(CNC(=O)CCC2CCCN(C(=O)c3ccc(C)nc3)C2)c1 (centres undefined)	i	i	i	i	i
CN(C)C(=O)CSc1nnc(-c2cc(-c3cccs3)nc3ccccc23)o1	i	-8.3*	i	i	i	RGS4 act valid=76*;M3R Ca counter=45*
C=Cn1ccnc1CC(O)c1ccc(OC)cc1 (centres undefined)	i	i	i	i	i
COc1cc(C)ccc1S(=O)(=O)N1CCN(C23CC4CC(CC(C4)C2)C3)CC1	i	-8.9*	i	i	i	RGS4 act valid=92*;M3R Ca counter=80*
O=C(CNC1CCCCCC1)Nc1ccc(S(=O)(=O)NC2CC2)cc1	i	-7.7*	i	i	i	RGS4 act valid=64*;M3R Ca counter=84*
OCC1(Cc2ccccc2)CCN(Cc2ccc(-c3ccco3)cc2)CC1	i	-10*	i	i	i	RGS4 act valid=90*;M3R Ca counter=52*
COc1ccc(NC(=O)CN(C)C(=O)c2cc(-c3ccc(OC)cc3)nc3ccccc23)cc1	i	-8.1*	i	i	i	RGS4 act valid=54*;M3R Ca counter=84*
NCCCC(=O)N1c2ccccc2Sc2ccc(Cl)cc21	i	-7.9*	i	i	i	RGS4 act valid=91*;M3R Ca counter=85*
Cc1nn(CC(=O)NNC(=O)c2cccc(Br)c2)c(C)c1[N+](=O)[O-]	i	i	i	i	i
CCCC[C@@H]1CNCCN1CCc1cc(C(F)(F)F)cc(C(F)(F)F)c1	i	-7.9*	i	i	i	RGS4 act valid=93*;M3R Ca counter=86*
CC1CCCCC1NC(=O)CNC(=O)c1ccco1 (centres undefined)	i	i	i	i	i
